This note sets out measurements from ChEMBL document CHEMBL1122627, “Synthesis of certain hydroxy analogues of the antimalarial drug primaquine and their in vitro methemoglobin-producing and glutathione-depleting activity in human erythrocytes” (1984).

Holding throughout (type): functional
Experiment [1] is filed under the species Homo sapiens. In words: In vitro methemoglobin (metHb) forming activity in Glucose-6-phosphate dehydrogenase- (G6PD-) deficient human erythrocytes at 0.05 mM. Summed up: (§1)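 Blood (30–40 mL) from normal or G6PD-deficient human volunteers, anticoagulated with sodium edetate. Washed erythrocytes suspended to 50% in buffered dextrose saline, incubated with each compound at 37 °C for 2 h. Reaction stopped on ice for 5 min. Cells spun at 1500g for 10 min at 5 °C, washed twice in ice-cold buffered saline dextrose, resuspended to 50%.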

For experiment [2], the species on record is Homo sapiens. In words: In vitro methemoglobin (metHb) forming activity in normal human erythrocytes at 0.05 mM. Summed up: as §1
Experiment [3] is filed under the species Homo sapiens. In words: In vitro decreasing the GSH content in normal in human erythrocytes at 0.01 mM. Summed up:
as §1

The species entered for experiment [4] is Homo sapiens. In words: In vitro methemoglobin (metHb) forming activity in normal human erythrocytes. The procedure, abridged: as §1
For experiment [5], the species on record is Homo sapiens. In words: In vitro decreasing the GSH content in normal in human erythrocytes at 0.05 mM. Summed up:
as §1

“And” between values parts separate entries of the source, which are not always exact repeats. Identical values can stand only once.

With `CC(CCCN)Nc1cc(O)cc2cccnc12` (stereo unspecified), the Methemoglobin in the experiment filed under Homo sapiens [1] was 1.7% and 1.2%; in the experiment filed under Homo sapiens [2], 1.1%; in the experiment filed under Homo sapiens [4], 1.1%. For the same compound, the “GSH level (mg)” value in the experiment listed under Homo sapiens [3] was 63.8% and 45.8%. Besides, the GSH level in the experiment filed under Homo sapiens [5] was 63.4% and 44.8%.

Take `COc1cc(N)c2ncccc2c1O`: the Methemoglobin in the experiment filed under Homo sapiens [1] is 43.8% and 22.3%; in the experiment filed under Homo sapiens [2], 34.2%.

Consider `Nc1cc(O)c(O)c2cccnc12` [5,6-DIHYDROXY-8-AMINOQUINOLINE], for which the Methemoglobin worked out at 22.3% in the experiment listed under Homo sapiens [2] and 4.8% in the experiment listed under Homo sapiens [4].

In the case of `CC(CCCN)Nc1cc(O)c(O)c2cccnc12` (stereo unspecified) [5-HYDROXYDESMETHYLPRIMAQUINE], the Methemoglobin in the experiment listed under Homo sapiens [2] stood at 16.3%; in the experiment filed under Homo sapiens [4], 4.2%.

With `COc1cc(NC(C)CCCN)c2ncccc2c1O` (stereo unspecified) [5-HYDROXYPRIMAQUINE], the figures for the Methemoglobin in the experiment filed under Homo sapiens [2] and in the experiment listed under Homo sapiens [4] were 12.8% and 3.4%, respectively.

Turning to `COc1cc(NC(C)CCCN)c2ncccc2c1` (stereo unspecified) [PRIMAQUINE], the Methemoglobin is given as 1.3% in the experiment filed under Homo sapiens [1] and 1% in the experiment filed under Homo sapiens [2]. For the same compound, in the experiment filed under Homo sapiens [5], the GSH level was 60% and 47.4%.
